Calls of active or inactive are those of the source. The rule behind the calls is not given here.
Assays:
[1] = molecular target: T1, Phosphatidylserine lipase ABHD16A (Homo sapiens) (UniProt O95870); assay: Ratio of IC50 for reversible inhibition of human ABHD16A expressed in HEK293 cells to IC50 for inhibition of human ABHD16A expressed in HEK293 cells; format: cell-based
T1 sequence (whole entry): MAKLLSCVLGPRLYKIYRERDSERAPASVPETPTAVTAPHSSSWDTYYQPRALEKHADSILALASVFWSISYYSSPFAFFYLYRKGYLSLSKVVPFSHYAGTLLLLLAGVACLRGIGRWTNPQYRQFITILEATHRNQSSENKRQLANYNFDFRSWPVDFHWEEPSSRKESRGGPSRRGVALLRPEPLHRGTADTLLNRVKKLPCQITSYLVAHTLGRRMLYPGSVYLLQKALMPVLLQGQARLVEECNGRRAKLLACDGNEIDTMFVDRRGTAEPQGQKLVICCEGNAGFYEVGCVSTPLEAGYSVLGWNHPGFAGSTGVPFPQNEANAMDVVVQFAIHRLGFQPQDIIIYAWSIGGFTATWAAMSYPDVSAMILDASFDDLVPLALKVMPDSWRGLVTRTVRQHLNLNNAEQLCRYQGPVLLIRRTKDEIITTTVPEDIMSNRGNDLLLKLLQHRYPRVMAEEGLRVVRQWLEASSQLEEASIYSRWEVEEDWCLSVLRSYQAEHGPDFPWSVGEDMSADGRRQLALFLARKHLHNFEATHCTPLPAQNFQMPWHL
How it was run: (§1)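 Reversibility test: hABHD16A-HEK293 lysate treated with inhibitor was rapidly diluted 40-fold before substrate addition. Inhibitor range extended up to 1 mM, and potency was compared with the routine assay (30 min pretreatment, 1-LG hydrolysis, glycerol read-out). Mean ± SD from two independent experiments.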

[2] = molecular target: T2, Phosphatidylserine lipase ABHD16A (Rattus norvegicus) (UniProt Q6MG55); assay: Inhibition of TAMRA-FP binding to ABHD16A in rat cerebellar membranes preincubated for 1 hr followed by TAMRA-FP addition measured after 1 hr by fluorescence based ABPP analysis; format: cell membranes; conditions: Cerebellum, Membrane
T2 sequence (whole entry): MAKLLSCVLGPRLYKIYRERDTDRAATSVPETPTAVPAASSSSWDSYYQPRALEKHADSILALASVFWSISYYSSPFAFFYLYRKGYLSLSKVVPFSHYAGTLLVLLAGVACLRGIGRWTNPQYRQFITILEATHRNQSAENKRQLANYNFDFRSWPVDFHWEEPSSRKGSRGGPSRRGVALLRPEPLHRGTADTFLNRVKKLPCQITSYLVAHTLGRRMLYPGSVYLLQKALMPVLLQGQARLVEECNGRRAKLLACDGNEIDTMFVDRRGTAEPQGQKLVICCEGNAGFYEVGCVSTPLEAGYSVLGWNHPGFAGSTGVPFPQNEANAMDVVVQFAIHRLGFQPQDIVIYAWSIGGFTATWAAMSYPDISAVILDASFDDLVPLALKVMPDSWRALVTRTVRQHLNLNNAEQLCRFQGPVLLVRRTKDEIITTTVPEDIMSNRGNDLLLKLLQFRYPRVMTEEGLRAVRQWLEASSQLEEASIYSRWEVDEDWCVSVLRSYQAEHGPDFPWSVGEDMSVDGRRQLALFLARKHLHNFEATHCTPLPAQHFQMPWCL
How it was run: (§2)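 Competitive ABPP in rat cerebellar membrane proteome: the proteome was pretreated with inhibitor, then labelled with the TAMRA-FP probe, and loss of band labelling was read by fluorescence. Reversible test inhibitors were used at 20 and 200 µM.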

[3] = molecular target: T3, ABHD12 (lysophosphatidylserine lipase) (Homo sapiens, UniProt Q8N2K0); assay: Inhibition of human ABHD12 expressed in HEK293 cells assessed as residual activity at 10 uM preincubated for 30 mins followed by 1-AG substrate addition and measured after 90 to 120 mins by fluorometric assay relative to control; format: cell-based; conditions: HEK293 cells that express human ABHD12, probe 1-AG, read-out: Activity
T3 sequence (Q8N2K0 whole entry): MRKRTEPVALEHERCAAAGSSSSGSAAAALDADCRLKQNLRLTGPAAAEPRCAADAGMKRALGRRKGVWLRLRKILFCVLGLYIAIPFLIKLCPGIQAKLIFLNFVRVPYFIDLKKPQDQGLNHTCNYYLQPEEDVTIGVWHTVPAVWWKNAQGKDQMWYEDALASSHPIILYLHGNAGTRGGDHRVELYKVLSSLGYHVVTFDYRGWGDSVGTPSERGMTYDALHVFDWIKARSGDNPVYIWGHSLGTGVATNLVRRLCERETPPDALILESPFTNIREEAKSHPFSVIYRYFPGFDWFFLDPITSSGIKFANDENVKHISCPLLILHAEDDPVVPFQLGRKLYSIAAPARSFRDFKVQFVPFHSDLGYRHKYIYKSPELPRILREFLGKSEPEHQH
How it was run: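 Screened at 10 µM in lysates of HEK293 cells overexpressing human ABHD12, given as remaining hydrolase activity relative to control (mean ± SD, n=2-3).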

[4] = molecular target: T4, Phosphatidylserine lipase ABHD16A (Homo sapiens, UniProt O95870); assay: Reversible inhibition of human ABHD16A expressed in HEK293 cells preincubated for 30 mins followed by 40 fold compound dilution and subsequent 1-LG substrate addition and measured at 30 mins time interval for 120 mins by fluorometric assay; format: cell-based; how it was run: as §1
T4 sequence (O95870 whole entry): T1 sequence (whole entry)

[5] = molecular target: T1, Phosphatidylserine lipase ABHD16A (Homo sapiens); assay: Inhibition of human ABHD16A expressed in HEK293 cells assessed as residual activity at 100 uM preincubated for 30 mins followed by 1-LG substrate addition and measured after 90 to 120 mins by fluorometric assay relative to control; format: cell-based
How it was run: (§3)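 Lysates of HEK293 cells transiently overexpressing human ABHD16A were pretreated 30 min with DMSO (control) or inhibitor, then 1-LG substrate was added (25 µM final), and liberated glycerol was measured. The single-concentration screen was at 10 µM, reported as % control activity (mean ± SD, n=2-3). Dose-responses used four concentrations (0.1-100 µM), duplicate wells, two independent experiments.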

[6] = molecular target: T1, Phosphatidylserine lipase ABHD16A (Homo sapiens); assay: Inhibition of human ABHD16A expressed in HEK293 cells assessed as residual activity at 10 uM preincubated for 30 mins followed by 1-LG substrate addition and measured after 90 to 120 mins by fluorometric assay relative to control; format: cell-based; how it was run: as §3
[7] = molecular target: T4, Phosphatidylserine lipase ABHD16A; assay: Inhibition of human ABHD16A expressed in HEK293 cells preincubated for 30 mins followed by 1-LG substrate addition and measured after 90 to 120 mins by fluorometric assay; format: cell-based; how it was run: as §3
[8] = molecular target: T1, Phosphatidylserine lipase ABHD16A (Homo sapiens); assay: Inhibition of TAMRA-FP binding to human ABHD16A expressed in HEK293 cells at 20 to 200 uM preincubated for 1 hr followed by TAMRA-FP addition measured after 1 hr by fluorescence based ABPP analysis; format: cell-based
[9] = molecular target: T2, Phosphatidylserine lipase ABHD16A (Rattus norvegicus); assay: Inhibition of TAMRA-FP binding to ABHD16A in rat cerebellar membranes at 200 uM preincubated for 1 hr followed by TAMRA-FP addition measured after 1 hr by fluorescence based ABPP analysis; format: cell membranes; conditions: Cerebellum, Membrane; how it was run: as §2
[10] = molecular target: T1, Phosphatidylserine lipase ABHD16A (Homo sapiens); assay: Potency index, ratio of tetrahydrolipstatin IC50 to compound IC50 for inhibition of ABHD16A (unknown origin)
[11] = molecular target: T2, Phosphatidylserine lipase ABHD16A (Rattus norvegicus); assay: Inhibition of TAMRA-FP binding to ABHD16A in rat cerebellar membranes at 1 uM preincubated for 1 hr followed by TAMRA-FP addition measured after 1 hr by fluorescence based ABPP analysis; format: cell membranes; conditions: Cerebellum, Membrane
How it was run: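 Competitive ABPP on rat cerebellar membrane proteome. Proteome was pretreated with inhibitor, then labeled with the serine hydrolase probe TAMRA-FP. Loss of labeling of the band migrating at ~63 kDa, assigned as ABHD16A, was the read-out.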

[12] = molecular target: Acyl-protein thioesterase 1 (Rattus norvegicus) (UniProt P70470); assay: Binding affinity to LYPLA1 in rat cerebellar membranes at 10 uM measured after 1 hr by fluorescence based ABPP analysis; format: cell membranes; conditions: Cerebellum, Membrane
Acyl-protein thioesterase 1 (Rattus norvegicus), sequence (P70470 whole entry): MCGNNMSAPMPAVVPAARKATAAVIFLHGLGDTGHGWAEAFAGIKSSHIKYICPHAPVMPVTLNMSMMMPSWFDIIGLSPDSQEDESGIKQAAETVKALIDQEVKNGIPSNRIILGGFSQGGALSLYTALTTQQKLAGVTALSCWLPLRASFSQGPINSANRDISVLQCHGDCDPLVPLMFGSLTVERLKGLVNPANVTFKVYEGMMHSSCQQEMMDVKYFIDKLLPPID

[13] = molecular target: T2, Phosphatidylserine lipase ABHD16A (Rattus norvegicus); assay: Inhibition of TAMRA-FP binding to ABHD16A in rat cerebellar membranes at 10 uM preincubated for 1 hr followed by TAMRA-FP addition measured after 1 hr by fluorescence based ABPP analysis; format: cell membranes; conditions: Cerebellum, Membrane
[14] = molecular target: Acyl-protein thioesterase 2 (Rattus norvegicus) (UniProt Q9QYL8); assay: Binding affinity to LYPLA2 in rat cerebellar membranes at 10 uM measured after 1 hr by fluorescence based ABPP analysis; format: cell membranes; conditions: Cerebellum, Membrane; how it was run: as §2
Acyl-protein thioesterase 2 (Rattus norvegicus), sequence (Q9QYL8 whole entry): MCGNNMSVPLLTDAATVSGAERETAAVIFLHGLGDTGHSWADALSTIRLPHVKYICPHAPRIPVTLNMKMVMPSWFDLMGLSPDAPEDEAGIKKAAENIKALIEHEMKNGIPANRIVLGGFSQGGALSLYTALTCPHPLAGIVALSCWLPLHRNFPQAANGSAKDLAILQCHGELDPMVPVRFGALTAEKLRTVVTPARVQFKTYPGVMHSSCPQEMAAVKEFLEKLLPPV

COC(=O)[C@]1(C)CCC[C@]2(C)c3cc(-c4csc(C)n4)c(C(C)C)cc3CC[C@@H]12
Ratio IC50 [1]: 11.4
inhibition [2]: Dose-dependent effect
activity at 10 µM [3]: 100%
IC50 [4]: 41.1 µM
Activity [5]: 12%
Activity [6]: 23%
IC50 [7]: 3.4 to 3.6 µM

COC(=O)[C@]1(C)CCC[C@]2(C)c3cc(-c4csc(-c5ccccc5Cl)n4)c(C(C)C)cc3CC[C@@H]12
activity at 10 µM [3]: 101%
Activity [6]: 86.6%

CC(C)c1cc2c(cc1-c1cscn1)[C@@]1(C)CCC[C@@](C)(C(N)=O)[C@@H]1CC2
activity at 10 µM [3]: 98.7%
Activity [6]: 82.1%

CC(C)c1cc2c(cc1-c1csc(N)n1)[C@@]1(C)CCC[C@@](C)(C(N)=O)[C@@H]1CC2
activity at 10 µM [3]: 96.9%
Activity [6]: 80%

COC(=O)[C@]1(C)CCC[C@]2(C)c3cc(-c4csc(C#N)n4)c(C(C)C)cc3CC[C@@H]12
Ratio IC50 [1]: 6.4
activity at 10 µM [3]: 94.3%
IC50 [4]: 31.6 µM
Activity [5]: 25%
Activity [6]: 42.8%
IC50 [7]: 4.9 to 5.2 µM
inhibition [8]: inactive
inhibition [9]: Active

CCOC(=O)c1nc(-c2cc3c(cc2C(C)C)CC[C@H]2[C@](C)(C(=O)OC)CCC[C@]32C)cs1
activity at 10 µM [3]: 73.8%
Activity [6]: 48.7%

COC(=O)[C@]1(C)CCC[C@]2(C)c3cc(-c4csc[n+]4C)c(C(C)C)cc3CC[C@@H]12
activity at 10 µM [3]: 91.1%
Activity [6]: 80.1%

CC(C)c1cc2c(cc1-c1cscn1)[C@@]1(C)CCC[C@@](C)(CO)[C@@H]1CC2
activity at 10 µM [3]: 96.3%
Activity [6]: 65.9%

COC(=O)[C@]1(C)CCC[C@]2(C)c3cc(-c4csc(N)n4)c(C(C)C)cc3CC[C@@H]12
activity at 10 µM [3]: 103%
Activity [6]: 58.2%

COc1nn(-c2ccc(F)cc2)c(=O)o1
Ratio IC50 [10]: 5.3
inhibition [11]: Active

CC(C)c1cc2c(cc1-c1csc(N)n1)[C@@]1(C)CCC[C@@](C)(CO)[C@@H]1CC2
activity at 10 µM [3]: 87.8%
Activity [6]: 74.6%

COC(=O)[C@]1(C)CCC[C@]2(C)c3cc(-c4cscn4)c(C(C)C)cc3CC[C@@H]12
activity at 10 µM [3]: 91.5%
Activity [6]: 50.3%

COC(=O)[C@]1(C)CCC[C@]2(C)c3cc(-c4csc(C)[n+]4C)c(C(C)C)cc3CC[C@@H]12
activity at 10 µM [3]: 92.8%
Activity [6]: 82.7%

Cc1nc(-c2cc3c(cc2C(C)C)CC[C@H]2[C@](C)(C(=O)O)CCC[C@]32C)cs1
activity at 10 µM [3]: 102%
Activity [6]: 98.4%

Cc1nc(-c2cc3c(cc2C(C)C)CC[C@H]2[C@](C)(CO)CCC[C@]32C)cs1
activity at 10 µM [3]: 98.7%
Activity [6]: 66.3%

Cc1nc(-c2cc3c(cc2C(C)C)CC[C@H]2[C@](C)(C(N)=O)CCC[C@]32C)cs1
activity at 10 µM [3]: 99.6%
Activity [6]: 80.6%

COC(=O)[C@]1(C)CCC[C@]2(C)c3cc(-c4csc(-c5ccccc5)n4)c(C(C)C)cc3CC[C@@H]12
activity at 10 µM [3]: 89.8%
Activity [6]: 73.8%

CCCCCCCCCC[C@@H]1C(=O)O[C@H]1CCc1ccc(OC)c(OC)c1 [PALMOSTATIN B]
Ratio IC50 [10]: 1.7
Ratio IC50 [1]: 1.8
Activity [12]: Active
IC50 [4]: 0.057 µM
inhibition [13]: Active
IC50 [7]: 0.099 to 0.105 µM
Activity [14]: Active

CC[n+]1c(-c2cc3c(cc2C(C)C)CC[C@H]2[C@](C)(C(=O)OC)CCC[C@]32C)csc1C
activity at 10 µM [3]: 91.1%
Activity [6]: 81.5%

CCCCCCCCCCCCCC1OC(=O)/C1=C\CCCCC(N)=O (configuration not stated)
Ratio IC50 [10]: 1.3

CC(C)c1cc2c(cc1-c1cscn1)[C@@]1(C)CCC[C@@](C)(C(=O)OCCO)[C@@H]1CC2
activity at 10 µM [3]: 77.8%
Activity [6]: 62.9%

COC(=O)[C@]1(C)CCC[C@]2(C)c3cc(-c4csc(-c5ccc(Cl)cc5)n4)c(C(C)C)cc3CC[C@@H]12
activity at 10 µM [3]: 96.6%
Activity [6]: 99.3%

CC(C)c1cc2c(cc1-c1cscn1)[C@@]1(C)CCC[C@@](C)(C(=O)O)[C@@H]1CC2
activity at 10 µM [3]: 98.4%
Activity [6]: 91.5%

CCCCCCCCCCC[C@@H](C[C@@H]1OC(=O)[C@H]1CCCCCC)OC(=O)[C@H](CC(C)C)NC=O
inhibition [13]: Active

Source: ChEMBL document CHEMBL4325934, “Discovery of 12-Thiazole Abietanes as Selective Inhibitors of the Human Metabolic Serine Hydrolase hABHD16A” (ACS Med Chem Lett, 2018)
